ChEMBL document CHEMBL1127519, “1,3-Diarylindan-2-carboxylic acids, potent and selective non-peptide endothelin receptor antagonists” (J Med Chem, 1994)
pKi: −log10 of the molar value.

Key:
[1] = biological target: T1, Endothelin receptor type B (Homo sapiens, UniProt P24530); test: Inhibition of [125I]ET1 binding to cloned human ET-B receptor
T1 sequence (P24530 whole entry): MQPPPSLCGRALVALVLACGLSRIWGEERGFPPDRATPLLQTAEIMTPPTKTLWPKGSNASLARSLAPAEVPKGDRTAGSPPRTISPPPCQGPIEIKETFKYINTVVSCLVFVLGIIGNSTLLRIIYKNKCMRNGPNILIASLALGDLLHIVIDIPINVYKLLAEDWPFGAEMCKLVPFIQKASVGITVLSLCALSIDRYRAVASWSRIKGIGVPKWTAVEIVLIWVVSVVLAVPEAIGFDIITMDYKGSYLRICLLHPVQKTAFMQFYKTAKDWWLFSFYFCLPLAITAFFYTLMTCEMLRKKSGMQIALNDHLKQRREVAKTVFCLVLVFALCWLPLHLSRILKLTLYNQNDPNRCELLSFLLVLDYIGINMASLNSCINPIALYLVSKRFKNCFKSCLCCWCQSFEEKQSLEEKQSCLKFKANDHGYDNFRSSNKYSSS
Summary of the method: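 Membranes from CHO cells stably expressing cloned human ET-B receptor (0.05 μg per tube) incubated with [125I]ET-1 (0.3 nM), without or with rising concentrations of unlabeled ligand, 30 °C for 1 h. Filtration separated bound from free, gamma counting. Nonspecific binding 2-5%. Apparent Ki derived from competition curves, n ≥ 3.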

Endothelin-1 receptor [2] = biological target: T2, Endothelin-1 receptor (Homo sapiens, UniProt P25101); test: Inhibition of [125I]ET1 binding to cloned human Endothelin A receptor
T2 sequence (P25101 whole entry): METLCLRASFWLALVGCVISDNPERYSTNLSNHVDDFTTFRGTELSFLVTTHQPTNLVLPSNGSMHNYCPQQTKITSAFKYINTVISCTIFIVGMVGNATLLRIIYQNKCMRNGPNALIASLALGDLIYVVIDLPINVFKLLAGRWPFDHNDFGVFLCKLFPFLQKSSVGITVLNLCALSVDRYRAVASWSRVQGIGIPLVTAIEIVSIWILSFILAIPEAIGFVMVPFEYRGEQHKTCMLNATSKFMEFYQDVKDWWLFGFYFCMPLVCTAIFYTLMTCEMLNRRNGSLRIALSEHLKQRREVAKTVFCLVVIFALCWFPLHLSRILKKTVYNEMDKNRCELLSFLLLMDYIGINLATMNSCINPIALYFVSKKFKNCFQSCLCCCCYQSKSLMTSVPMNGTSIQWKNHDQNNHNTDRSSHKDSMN
Summary of the method: (§1)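 Membranes from CHO cells stably expressing cloned human ET-A receptor (0.5 μg per tube) incubated with [125I]ET-1 (0.3 nM) alone or with increasing unlabeled ligand, 1 h at 30 °C. Bound and free separated by filtration and counted by γ-counter. Nonspecific binding 8-25%. Apparent Ki from competition curves, n ≥ 3.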

Endothelin-1 receptor [3] = biological target: T2, Endothelin-1 receptor; test: Inhibition of [125I]ET1 binding to cloned human ET-A receptor; summary of the method: as §1

pKi [1]	pKi (Endothelin-1 receptor [2])	pKi (Endothelin-1 receptor [3])	Structure (SMILES)
< 4.52	5.25		COc1ccc([C@H]2c3ccccc3[C@@H](c3ccccc3)[C@@H]2C(=O)O)cc1
< 4.52		4.95	O=C(O)[C@H]1[C@H](c2ccccc2)c2ccccc2[C@@H]1c1ccccc1
6.32		7.82	COc1ccc([C@@H]2c3cc(O)ccc3[C@H](c3ccc4c(c3)OCO4)[C@H]2C(=O)O)cc1
5.61		6.37	COc1ccc([C@@H]2c3ccccc3[C@H](c3ccc(OC)cc3)[C@H]2C(=O)O)cc1
5.98		7.95	CCCOc1ccc2c(c1)[C@@H](c1ccc(OC)cc1)[C@H](C(=O)O)[C@H]2c1ccc2c(c1)OCO2
7.83		9.37	CCCOc1ccc2c(c1)[C@@H](c1ccc(OC)cc1OCC(=O)O)[C@H](C(=O)O)[C@H]2c1ccc2c(c1)OCO2 [SB-209670]
6.12		7.37	COc1ccc([C@H]2c3ccccc3[C@@H](c3ccc4c(c3)OCO4)[C@@H]2C(=O)O)cc1
